As a reminder, the IC50 is the point on the concentration scale where inhibition reaches its midpoint.

Here are results for two compounds from article PMC7781011 (Journal of Inflammation Research, 2020).

In assay [1] the test system is PGE2 production in LPS-stimulated macrophages of humans, mice, and rats. Briefly: PGE2 production in LPS-stimulated macrophages, range over species. Type of assay: cell-based. The settings on record: Macrophage, read-out: IC50 range PGE2 production. The method, boiled down:
(§1)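 Human macrophages derived from THP-1 monocytes with PMA. Rat/mouse peritoneal macrophages collected by lavage with ice-cold DMEM, selected by glass adherence (1 h, 37°C), Trypan-blue checked. Cells in DMEM+10% FBS at 10,000 (96-well) or 40,000 (24-well) per well, given non-toxic compound doses, then LPS 10 µg/mL for 24 h. PGE2, PGI2 and LTB4 measured in supernatant. IC50 by four-parameter nonlinear regression.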

The test system of assay [2] is PGE2 production, colon tumor spheroids of Apc^Pirc/+ rats. Description: PGE2 in colon spheroid culture supernatant. In kind it is cell-based, rat. The settings on record: compared with the untreated control. The method, boiled down: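 Pirc rat colorectal crypt/single-cell spheroids grown in ultra-low-attachment wells in B27/N2, FBS, EGF, Noggin, R-spondin 1 and Y-27632 medium, changed every other day. PGE2 in supernatants of treated and untreated wells measured by ELISA, in pg/mL.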

Assay [3] has as its system PGI2 production in LPS-stimulated macrophages of humans, mice, and rats. Description: PGI2 production in LPS-stimulated macrophages, range over species. Type of assay: cell-based. As to conditions: Macrophage. The method, boiled down: as §1
The target of assay [4] is T1, rat COX-1 (Rattus norvegicus, UniProt Q63921).
T1 sequence (Q63921 27-602): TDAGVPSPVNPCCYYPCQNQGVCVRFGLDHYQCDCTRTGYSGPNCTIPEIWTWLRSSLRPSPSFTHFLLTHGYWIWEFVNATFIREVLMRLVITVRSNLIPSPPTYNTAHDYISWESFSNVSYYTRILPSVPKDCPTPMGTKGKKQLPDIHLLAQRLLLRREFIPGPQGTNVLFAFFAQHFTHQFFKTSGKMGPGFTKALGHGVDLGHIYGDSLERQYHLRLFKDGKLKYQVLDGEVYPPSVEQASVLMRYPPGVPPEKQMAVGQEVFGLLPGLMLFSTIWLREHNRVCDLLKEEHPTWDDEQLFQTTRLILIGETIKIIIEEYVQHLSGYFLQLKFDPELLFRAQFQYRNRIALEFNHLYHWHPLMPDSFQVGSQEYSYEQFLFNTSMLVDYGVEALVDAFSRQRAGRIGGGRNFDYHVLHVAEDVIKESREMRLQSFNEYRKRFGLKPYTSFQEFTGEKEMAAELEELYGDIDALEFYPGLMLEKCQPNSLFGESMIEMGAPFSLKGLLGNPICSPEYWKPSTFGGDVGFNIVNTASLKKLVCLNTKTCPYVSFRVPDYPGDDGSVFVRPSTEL
Description: Cell-free fluorometric COX-1 assay. Type of assay: biochemical.

Assay [5] addresses T2, rat mPGES-1 (Rattus norvegicus, UniProt Q9JHF3).
T2 sequence (Q9JHF3 1-153): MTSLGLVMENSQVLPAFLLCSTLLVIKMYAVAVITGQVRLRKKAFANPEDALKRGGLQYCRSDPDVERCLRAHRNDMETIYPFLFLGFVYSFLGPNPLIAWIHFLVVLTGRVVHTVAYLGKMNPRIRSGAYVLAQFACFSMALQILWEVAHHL
Description: Cell-free mPGES-1 assay. The settings on record: IC50 mPGES-1, cell-free. In kind it is biochemical.

Assay [6] deals with T3, human mPGES-1 (Homo sapiens, UniProt O14684).
T3 sequence (O14684 1-152): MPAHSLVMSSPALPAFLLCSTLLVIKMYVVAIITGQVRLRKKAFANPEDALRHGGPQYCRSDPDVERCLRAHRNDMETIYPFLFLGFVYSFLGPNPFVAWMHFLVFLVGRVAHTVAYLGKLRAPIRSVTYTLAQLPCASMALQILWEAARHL
Briefly: Cell-free mPGES-1 assay. Type of assay: biochemical. The method, boiled down:
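Enzyme in 15 mM Tris-HCl pH 7.4 with 1 mM GSH, preincubated 20 min with compound (0.1–100 µM); plate held 15 min at 20°C. PGH2 (final 2.8 µM) added, 45 s at room temperature, then stopped with SnCl2 in 1N HCl. PGE2 by ELISA, in triplicate, % inhibition versus untreated. Human enzyme from E. coli or commercial; mouse enzyme from vas deferens/seminal vesicles. IC50 by four-parameter nonlinear regression.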

In assay [7] the target is T4, human 5-LOX (Homo sapiens, UniProt P09917).
T4 sequence (P09917 1-674): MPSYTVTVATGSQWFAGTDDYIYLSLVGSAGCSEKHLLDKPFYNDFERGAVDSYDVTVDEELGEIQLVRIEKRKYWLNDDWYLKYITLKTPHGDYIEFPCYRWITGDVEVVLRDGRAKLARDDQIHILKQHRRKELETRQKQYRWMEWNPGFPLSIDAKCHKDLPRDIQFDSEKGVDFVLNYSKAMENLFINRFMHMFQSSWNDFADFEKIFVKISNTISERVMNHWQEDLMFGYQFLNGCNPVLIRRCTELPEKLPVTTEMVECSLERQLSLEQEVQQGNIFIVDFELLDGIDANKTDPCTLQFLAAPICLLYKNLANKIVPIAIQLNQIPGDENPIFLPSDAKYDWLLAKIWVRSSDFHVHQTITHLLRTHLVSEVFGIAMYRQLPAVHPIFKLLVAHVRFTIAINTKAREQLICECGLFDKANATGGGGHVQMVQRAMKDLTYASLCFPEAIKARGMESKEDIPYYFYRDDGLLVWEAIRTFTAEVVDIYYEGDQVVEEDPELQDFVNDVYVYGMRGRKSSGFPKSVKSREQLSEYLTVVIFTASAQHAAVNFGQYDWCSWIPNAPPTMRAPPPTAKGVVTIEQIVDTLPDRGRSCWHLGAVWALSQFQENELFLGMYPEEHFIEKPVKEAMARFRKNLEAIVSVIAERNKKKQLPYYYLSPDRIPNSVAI
Briefly: Cell-free fluorometric 5-LOX assay. The settings on record: IC50 5-LOX. Type of assay: biochemical.

The test system of assay [8] is LTB4 production in LPS-stimulated macrophages of humans, mice, and rats. Description: LTB4 production in LPS-stimulated macrophages, range over species. The settings on record: Macrophage, read-out: IC50 range LTB4 production. Type of assay: cell-based. The method, boiled down: as §1
Assay [9] concerns the target human COX-1 (Homo sapiens, UniProt P23219). Description: Cell-free fluorometric COX-1 assay. In kind it is biochemical.

Read-outs that look alike come from different tables or passages of the source.

Sequence of human COX-1 (P23219 24-599): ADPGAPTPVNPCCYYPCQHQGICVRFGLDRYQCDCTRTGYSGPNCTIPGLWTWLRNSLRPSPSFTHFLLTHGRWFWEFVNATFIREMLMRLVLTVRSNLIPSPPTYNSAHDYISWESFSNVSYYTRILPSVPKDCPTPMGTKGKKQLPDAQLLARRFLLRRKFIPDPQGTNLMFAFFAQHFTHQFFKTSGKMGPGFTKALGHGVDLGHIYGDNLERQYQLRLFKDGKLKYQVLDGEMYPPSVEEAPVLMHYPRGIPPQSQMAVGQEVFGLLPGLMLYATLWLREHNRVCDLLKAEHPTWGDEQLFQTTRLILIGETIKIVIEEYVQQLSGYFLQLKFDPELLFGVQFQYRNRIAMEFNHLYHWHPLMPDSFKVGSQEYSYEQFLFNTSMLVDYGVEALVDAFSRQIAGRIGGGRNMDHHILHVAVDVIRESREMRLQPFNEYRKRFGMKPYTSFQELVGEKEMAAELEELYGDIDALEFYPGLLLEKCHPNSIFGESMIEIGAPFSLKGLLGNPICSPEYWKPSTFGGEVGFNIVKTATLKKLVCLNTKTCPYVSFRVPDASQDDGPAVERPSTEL

Take `CC1(C)Cc2c(-c3ccccc3)c(-c3ccc(Cl)cc3)c(CC(=O)NCC(=O)O)n2C1` [LFA-9, 2-[[2-[2-(4-chlorophenyl)-6,6-dimethyl-1-phenyl-5,7-dihydropyrrolizin-3-yl]acetyl]amino]acetic acid]: the half-inhibitory concentration (IC50) is 0.47 to 0.78 µM in [1]; > 100 µM in [3] (read-out: IC50 PGI2 production); 1.4 µM in assay [5]; 0.87 µM in [6]; 2.75 µM in assay [7]; 0.63 to 1.24 µM in assay [8]. The “inhibition of PGE2 production” value in assay [2] worked out at 82%. Moreover, the “inhibition of COX-1 activity” value in assay [4] (cell-free, rat, up to the tested range of 1 mM) was “did not show inhibition”; in assay [9] (cell-free, human, up to the tested range of 1 mM), “did not show inhibition”.
For `CC1(C)Cc2c(-c3ccccc3)c(-c3ccc(Cl)cc3)c(CC(=O)O)n2C1` [Licofelone, reference compound], the concentration for half-maximal inhibition (IC50) in assay [1] is 0.56 to 1.31 µM; in assay [3] (read-out: IC50 range PGI2 production) it was 0.85 to 0.91 µM; in [4], 1.81 µM; in [5], 12.3 µM; in assay [6], 14 µM; in assay [7], 2.13 µM. Further, the IC50 in [8] was 0.53 to 1.6 µM; in [9], 1.65 µM. Moreover, the “inhibition of PGE2 production” value in assay [2] is recorded as 63%.
